This passage reports IC50 and inhibition results from ChEMBL document CHEMBL3352338, “Development and biological evaluation of potent and selective c-KIT(D816V) inhibitors” (J Med Chem, 2014).

Active and inactive are the calls of the source. No cut-off for these calls is given here.

Test [1] deals with Mast/stem cell growth factor receptor Kit (Homo sapiens, UniProt P10721, D816V). Put plainly: Inhibition of c-KIT D816V mutant (unknown origin).
The target in test [2] is Phosphatidylinositol 4,5-bisphosphate 3-kinase catalytic subunit alpha isoform (Homo sapiens, UniProt P42336). Briefly: Inhibition of PI3Kalpha (unknown origin).
Chain of Phosphatidylinositol 4,5-bisphosphate 3-kinase catalytic subunit alpha isoform (P42336 whole entry, canonical isoform): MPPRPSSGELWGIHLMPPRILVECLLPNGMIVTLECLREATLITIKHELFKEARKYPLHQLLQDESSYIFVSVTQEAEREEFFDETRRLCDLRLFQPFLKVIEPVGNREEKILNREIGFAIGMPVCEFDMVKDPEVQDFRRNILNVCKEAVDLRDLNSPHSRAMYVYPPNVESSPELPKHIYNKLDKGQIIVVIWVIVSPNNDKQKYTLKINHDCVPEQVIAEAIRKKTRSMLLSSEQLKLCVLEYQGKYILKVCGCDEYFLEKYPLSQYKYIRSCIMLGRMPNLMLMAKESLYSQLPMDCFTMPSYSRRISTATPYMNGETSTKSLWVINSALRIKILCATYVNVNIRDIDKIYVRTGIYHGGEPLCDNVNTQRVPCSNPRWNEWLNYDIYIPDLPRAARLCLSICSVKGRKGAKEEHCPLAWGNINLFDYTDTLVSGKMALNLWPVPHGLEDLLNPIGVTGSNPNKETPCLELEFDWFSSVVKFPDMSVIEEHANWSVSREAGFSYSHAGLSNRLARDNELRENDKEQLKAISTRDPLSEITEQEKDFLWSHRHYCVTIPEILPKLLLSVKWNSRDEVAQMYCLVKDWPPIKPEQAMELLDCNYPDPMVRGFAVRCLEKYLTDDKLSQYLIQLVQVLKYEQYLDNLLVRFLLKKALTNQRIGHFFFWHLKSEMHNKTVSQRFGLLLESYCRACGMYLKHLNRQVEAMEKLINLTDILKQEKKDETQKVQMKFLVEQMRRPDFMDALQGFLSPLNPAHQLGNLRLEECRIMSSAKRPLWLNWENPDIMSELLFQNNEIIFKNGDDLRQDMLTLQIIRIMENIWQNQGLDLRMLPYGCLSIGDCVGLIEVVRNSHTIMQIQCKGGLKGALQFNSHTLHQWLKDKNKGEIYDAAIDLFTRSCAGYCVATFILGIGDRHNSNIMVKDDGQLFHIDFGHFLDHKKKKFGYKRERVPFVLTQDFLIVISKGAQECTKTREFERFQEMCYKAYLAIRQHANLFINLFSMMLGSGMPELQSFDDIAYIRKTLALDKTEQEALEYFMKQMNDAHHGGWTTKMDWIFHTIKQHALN
In test [3] the target is Mast/stem cell growth factor receptor Kit (Homo sapiens, UniProt P10721). Briefly: Inhibition of wild type c-KIT (unknown origin).
Chain of Mast/stem cell growth factor receptor Kit (Homo sapiens, UniProt P10721) (P10721 whole entry): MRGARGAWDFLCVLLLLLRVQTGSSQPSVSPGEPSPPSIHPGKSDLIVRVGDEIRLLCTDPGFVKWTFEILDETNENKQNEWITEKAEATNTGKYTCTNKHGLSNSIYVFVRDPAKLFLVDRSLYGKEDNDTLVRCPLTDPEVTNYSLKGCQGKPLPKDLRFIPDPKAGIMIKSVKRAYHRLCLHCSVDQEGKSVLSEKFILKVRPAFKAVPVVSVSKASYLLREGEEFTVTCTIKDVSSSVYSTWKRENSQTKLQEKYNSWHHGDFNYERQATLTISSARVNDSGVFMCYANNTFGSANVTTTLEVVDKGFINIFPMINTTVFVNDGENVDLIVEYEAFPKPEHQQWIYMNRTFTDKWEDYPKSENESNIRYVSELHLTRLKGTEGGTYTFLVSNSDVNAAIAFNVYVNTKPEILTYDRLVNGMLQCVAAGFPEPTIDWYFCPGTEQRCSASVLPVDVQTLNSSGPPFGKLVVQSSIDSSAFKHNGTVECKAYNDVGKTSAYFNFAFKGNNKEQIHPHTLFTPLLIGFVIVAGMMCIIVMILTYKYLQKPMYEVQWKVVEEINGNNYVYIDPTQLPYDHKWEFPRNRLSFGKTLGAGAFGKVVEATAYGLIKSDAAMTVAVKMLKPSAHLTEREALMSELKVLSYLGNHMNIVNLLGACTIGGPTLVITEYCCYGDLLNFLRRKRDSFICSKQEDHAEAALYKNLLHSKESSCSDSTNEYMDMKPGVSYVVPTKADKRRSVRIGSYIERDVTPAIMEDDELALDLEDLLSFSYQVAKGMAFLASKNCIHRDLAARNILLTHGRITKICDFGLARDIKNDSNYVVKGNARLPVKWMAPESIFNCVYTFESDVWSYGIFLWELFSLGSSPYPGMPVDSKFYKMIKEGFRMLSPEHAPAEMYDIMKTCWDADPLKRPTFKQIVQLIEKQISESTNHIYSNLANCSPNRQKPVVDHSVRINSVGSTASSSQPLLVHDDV
Test [4] is described as follows: Antiproliferative activity against human HMC-1.2 cells carrying V560G, D816V mutant assessed as cell growth inhibition by MTT assay. The class given is functional, cell-based. The method in brief:
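Cell viability by MTT assay in imatinib-resistant HMC-1.2 human mast cells (V560G, D816V), 48 h exposure across a range of concentrations.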
(Tetrazolium assays rely on reduction of a dye to a coloured formazan, in cell work by metabolically active cells.)

For test [5], the target named is Signal transducer and activator of transcription 3 (Homo sapiens) (UniProt P40763). Briefly: Inhibition of STAT3 phosphorylation in imatinib-resistant human HMC-1.2 cells at 5 uM after 1 hr by Western immunoblotting analysis.
Chain of Signal transducer and activator of transcription 3 (Homo sapiens) (P40763 whole entry): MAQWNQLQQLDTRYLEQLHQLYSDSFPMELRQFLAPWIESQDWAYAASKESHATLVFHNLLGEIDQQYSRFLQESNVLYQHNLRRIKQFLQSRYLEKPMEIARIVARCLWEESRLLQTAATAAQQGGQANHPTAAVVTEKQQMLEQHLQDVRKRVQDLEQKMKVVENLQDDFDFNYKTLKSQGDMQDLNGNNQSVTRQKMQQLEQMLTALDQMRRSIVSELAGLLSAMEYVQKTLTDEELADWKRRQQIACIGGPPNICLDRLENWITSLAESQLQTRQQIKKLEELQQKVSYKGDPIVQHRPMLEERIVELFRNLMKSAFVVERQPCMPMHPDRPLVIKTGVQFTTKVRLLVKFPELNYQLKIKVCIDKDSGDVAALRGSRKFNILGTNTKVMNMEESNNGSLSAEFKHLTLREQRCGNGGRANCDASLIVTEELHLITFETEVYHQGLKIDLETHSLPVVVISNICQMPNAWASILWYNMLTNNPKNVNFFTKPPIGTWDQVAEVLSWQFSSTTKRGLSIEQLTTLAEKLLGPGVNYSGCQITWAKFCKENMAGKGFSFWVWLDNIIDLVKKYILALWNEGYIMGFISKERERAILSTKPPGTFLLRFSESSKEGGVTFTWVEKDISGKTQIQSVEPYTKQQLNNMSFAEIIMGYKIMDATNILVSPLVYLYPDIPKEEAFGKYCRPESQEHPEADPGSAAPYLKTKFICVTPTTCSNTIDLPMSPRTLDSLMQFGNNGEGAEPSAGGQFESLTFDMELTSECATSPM

Chain of Mast/stem cell growth factor receptor Kit (Homo sapiens, UniProt P10721, D816V) (P10721 26-976 D816V limits assumed): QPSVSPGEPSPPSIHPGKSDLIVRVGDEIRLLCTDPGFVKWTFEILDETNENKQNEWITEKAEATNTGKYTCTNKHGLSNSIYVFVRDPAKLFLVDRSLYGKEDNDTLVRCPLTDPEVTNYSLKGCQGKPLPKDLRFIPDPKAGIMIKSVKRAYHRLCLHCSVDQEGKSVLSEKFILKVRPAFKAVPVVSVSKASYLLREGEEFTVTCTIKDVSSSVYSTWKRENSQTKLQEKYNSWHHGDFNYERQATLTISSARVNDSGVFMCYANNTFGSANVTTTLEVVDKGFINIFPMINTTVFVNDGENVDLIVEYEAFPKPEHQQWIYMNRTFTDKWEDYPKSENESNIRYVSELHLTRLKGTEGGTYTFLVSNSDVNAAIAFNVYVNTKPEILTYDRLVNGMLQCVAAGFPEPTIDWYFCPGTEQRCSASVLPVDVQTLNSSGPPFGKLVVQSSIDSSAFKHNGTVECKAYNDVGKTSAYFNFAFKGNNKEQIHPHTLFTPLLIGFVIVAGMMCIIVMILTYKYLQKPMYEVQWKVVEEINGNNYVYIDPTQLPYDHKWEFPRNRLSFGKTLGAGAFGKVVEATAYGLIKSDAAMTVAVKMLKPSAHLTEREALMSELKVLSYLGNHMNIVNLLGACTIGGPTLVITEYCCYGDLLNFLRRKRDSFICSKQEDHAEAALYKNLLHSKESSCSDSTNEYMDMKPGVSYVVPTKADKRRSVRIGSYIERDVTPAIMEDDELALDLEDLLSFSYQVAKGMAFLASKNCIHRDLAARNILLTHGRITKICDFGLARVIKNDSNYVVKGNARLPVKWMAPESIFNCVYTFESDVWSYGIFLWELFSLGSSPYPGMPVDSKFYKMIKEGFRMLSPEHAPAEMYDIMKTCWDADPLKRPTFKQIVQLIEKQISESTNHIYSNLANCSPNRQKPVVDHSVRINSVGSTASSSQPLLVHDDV

Take `COc1ccc(-c2c[nH]c3ncc(-c4ccc(C)cc4)cc23)cc1OC`: the IC50 (as a rule, the point on the concentration scale where inhibition reaches its midpoint) in test [1] was 571 nM; in test [2] it was more than 10000 nM; in test [3], more than 10000 nM.

`COc1ccc(-c2c[nH]c3ncc(-c4ccc(OCCN5CCOCC5)c(N)c4)cc23)cc1OC`: the IC50 in test [1] is 13.9 nM; in test [3] it was 8540 nM.

As for `COc1ccc(-c2c[nH]c3ncc(-c4ccc(C#N)cc4)cc23)cc1OC`, the IC50 in test [1] is 426 nM; in test [2], more than 10000 nM.

For `COc1ccc(-c2c[nH]c3ncc(-c4ccc(F)cc4)cc23)cc1OC`, the IC50 was 72.8 nM in test [1] and more than 10000 nM in test [2].

Take `Cc1nc(Nc2ncc(C(=O)Nc3c(C)cccc3Cl)s2)cc(N2CCN(CCO)CC2)n1` [DASATINIB]: in test [4], the half-inhibitory concentration (IC50) was 820 nM.

Take `Nc1cccc(-c2cnc3[nH]cc(-c4ccc(Cl)cc4)c3c2)c1`: the IC50 in test [1] was 2260 nM.

Molecule `COc1ccc(-c2c[nH]c3ncc(-c4cccc(N)c4)cc23)cc1F` displayed an IC50 in test [1] of 104 nM.

Consider `COc1cc(OC)cc(-c2c[nH]c3ncc(-c4cccc(N)c4)cc23)c1`, for which the IC50 in test [1] amounted to 320 nM.

Regarding `Cc1ccc(C(=O)Nc2ccc(CN3CCN(C)CC3)c(C(F)(F)F)c2)cc1C#Cc1cnc2cccnn12` [PONATINIB], the 50% inhibitory concentration (IC50) in test [4] was 350 nM.

Consider `COc1ccc(-c2c[nH]c3ncc(-c4cccc(C#N)c4)cc23)cc1OC`, for which the IC50 in test [1] was 63.8 nM; in test [2], more than 10000 nM; in test [3], more than 10000 nM.

For `COc1ccc(-c2c[nH]c3ncc(-c4ccc(N)cc4)cc23)cc1OC`, the IC50 was found to be 9.1 nM in test [1] and 56.8 nM in test [3].

`COc1ccc(-c2c[nH]c3ncc(-c4ccc(C)c(N)c4)cc23)cc1OC`: the IC50 is 1430 nM in test [4], 24.6 nM in test [1] and more than 10000 nM in test [3].

Take `Cc1ccc(NC(=O)c2ccc(CN3CCN(C)CC3)cc2)cc1Nc1nccc(-c2cccnc2)n1` [IMATINIB]: the concentration for half-maximal inhibition (IC50) in test [4] was 17000 nM.

As to `COc1ccc(-c2c[nH]c3ncc(-c4ccccc4C)cc23)cc1OC`, the 50% inhibitory concentration (IC50) in test [1] is 785 nM; in test [2] it was more than 10000 nM.

Consider `COc1ccc(-c2c[nH]c3ncc(-c4cccnc4)cc23)cc1OC`, for which the IC50 in test [1] was 60.1 nM; in test [2], more than 10000 nM; in test [3], 3330 nM.

With `Nc1cccc(-c2cnc3[nH]cc(-c4cccc(N)c4)c3c2)c1`, in test [1], the midpoint of inhibition, the IC50, lay at 76.7 nM.

On to `COc1ccc(-c2c[nH]c3ncc(-c4cccc(F)c4)cc23)cc1OC`, for which the results for the IC50 in test [1] and in test [2] were 520 nM and more than 10000 nM, respectively.

For the molecule `COc1ccc(-c2c[nH]c3ncc(-c4cccc(N(C)C)c4)cc23)cc1OC`, the results for the IC50 in test [1] and in test [2] were 29.2 nM and more than 10000 nM, respectively.

For `COc1ccc(-c2c[nH]c3ncc(-c4cncc(N)c4)cc23)cc1OC`, the values for the IC50 in test [1] and in test [2] were 10.8 nM and 1450 nM, respectively.

Regarding `COc1ccc(-c2c[nH]c3ncc(-c4cnc(N)nc4)cc23)cc1OC`, the IC50 in test [1] turned out to be 67.8 nM; in test [3], 1290 nM.

Consider `COc1ccc(-c2c[nH]c3ncc(-c4ccc5c(c4)OCO5)cc23)cc1OC`, for which the values for the IC50 in test [1] and in test [3] were 48.8 nM and 10800 nM, respectively.

`Cc1ccc(-c2c[nH]c3ncc(-c4cccc(N)c4)cc23)cc1` returned an IC50 in test [1] of more than 10000 nM.

Molecule `COc1cccc(-c2c[nH]c3ncc(-c4cccc(N)c4)cc23)c1` came in with an IC50 in test [1] of 670 nM.

For `COc1ccc(-c2cnc3[nH]cc(-c4ccc(OC)c(OC)c4)c3c2)c(OC)c1`, the IC50 in test [1] was 29.2 nM; in test [3] it was 5460 nM.

Regarding `Nc1cccc(-c2cnc3[nH]cc(-c4ccccc4N)c3c2)c1`, 1420 nM corresponded to half-maximal inhibition in test [1] (IC50).

On to `COc1ccc(-c2c[nH]c3ncc(-c4ccccc4)cc23)cc1OC`, for which the IC50 in test [1] is 135 nM; in test [2], more than 10000 nM.

`COc1ccc(-c2cnc3[nH]cc(-c4ccc(OC)c(OC)c4)c3c2)cc1`: the IC50 in test [1] is 32.1 nM; in test [2] it was more than 10000 nM; in test [3] it was 371 nM.

Take `COc1ccc(-c2c[nH]c3ncc(-c4cc(F)cc(F)c4)cc23)cc1OC`: the values for the IC50 in test [1] and in test [2] were 102 nM and more than 10000 nM, respectively.

`COc1ccc(-c2c[nH]c3ncc(-c4cccc(NS(=O)(=O)c5ccccc5)c4)cc23)cc1OC` had an IC50 in test [1] of 126 nM.

For `COc1ccc(-c2c[nH]c3ncc(-c4ccc(Cl)cc4)cc23)cc1OC`, the IC50 in test [1] is 457 nM; in test [2] it was more than 10000 nM.

`COc1ccc(-c2c[nH]c3ncc(-c4cccc(NC(C)=O)c4)cc23)cc1OC`: the IC50 is 65.1 nM in test [1] and 1160 nM in test [3].

Regarding `COc1cc(N)cc(-c2cnc3[nH]cc(-c4ccc(OC)c(OC)c4)c3c2)c1`, the IC50 in test [1] was 26.2 nM; in test [3], more than 10000 nM.

As for `COc1ccc(-c2c[nH]c3ncc(-c4cccc(N)c4)cc23)cc1OC`, the IC50 in test [4] is 1680 nM; in test [1], 6.3 nM; in test [2], more than 10000 nM; in test [3], 1060 nM.

Turning to `COc1ccc(-c2c[nH]c3ncc(-c4cccc(N)c4)cc23)cc1`, in test [1], the IC50 was determined as 398 nM.

In the case of `COc1ccc(-c2c[nH]c3ncc(-c4ccccc4N)cc23)cc1OC`, the concentration for half-maximal inhibition (IC50) in test [1] is 1330 nM; in test [2], more than 10000 nM.

Take `COc1ccc(-c2c[nH]c3ncc(-c4ccncc4)cc23)cc1OC`: the IC50 in test [1] is 32.1 nM; in test [2], 9700 nM.

For the molecule `COc1ccc(-c2c[nH]c3ncc(-c4cncc(NS(=O)(=O)c5ccccc5)c4)cc23)cc1OC`, half-maximal inhibition in test [1] (IC50) was put at 346 nM. In addition, in test [5], the inhibition entry is “Active”.

On to `COc1cccc(-c2cnc3[nH]cc(-c4ccc(OC)c(OC)c4)c3c2)c1`, for which the figures for the IC50 in test [1] and in test [3] were 28.7 nM and 1520 nM, respectively.

With `COc1ccc(-c2c[nH]c3ncc(-c4cccc(C)c4)cc23)cc1OC`, the values for the IC50 in test [1] and in test [2] were 261 nM and more than 10000 nM, respectively.
